# Measurements: ChEMBL document CHEMBL3352418 (Bioorg Med Chem, 2014)
# Legend:
# [1] = AUC in guinea pig at 10.9 mg/kg, po; format: ADME, organism-based, Cavia porcellus; parameters: dose 10.9 mg/kg, route oral; settings: plasma
# How it was run: (§1)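 Single oral dose of 10.9 mg/kg to male animals, n = 3.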
# [2] = Cmax in guinea pig at 10.9 mg/kg, po; format: ADME, organism-based, Cavia porcellus; parameters: dose 10.9 mg/kg, route oral; settings: in vivo; how it was run: as §1
# [3] = AUC in dog at 1.09 mg/kg, iv and 10.9 mg/kg, po; format: ADME, organism-based, Canis lupus familiaris; settings: plasma
# How it was run: (§2)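 Male animals (n = 3) dosed at 1.09 mg/kg iv and 10.9 mg/kg p.o.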
# [4] = AUC in monkey at 20 mg/kg, po; format: ADME, organism-based, Macaca mulatta; parameters: dose 20 mg/kg, route oral; settings: rhesus monkey, plasma
# How it was run: (§3)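 Oral dose of 20 mg/kg given to both sexes: males (n = 2) and females (n = 2).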
# [5] = Tmax in monkey at 20 mg/kg, po; format: ADME, organism-based, Macaca mulatta; parameters: dose 20 mg/kg, route oral; settings: rhesus monkey, in vivo; how it was run: as §3
# [6] = Total body clearance in dog at 1.09 mg/kg, iv and 10.9 mg/kg, po; format: ADME, organism-based, Canis lupus familiaris; settings: in vivo; how it was run: as §2
# [7] = Tmax in dog at 1.09 mg/kg, iv and 10.9 mg/kg, po; format: ADME, organism-based, Canis lupus familiaris; settings: in vivo; how it was run: as §2
# [8] = Cmax in monkey at 20 mg/kg, po; format: ADME, organism-based, Macaca mulatta; parameters: dose 20 mg/kg, route oral; settings: rhesus monkey, in vivo; how it was run: as §3
# [9] = Cmax in dog at 1.09 mg/kg, iv and 10.9 mg/kg, po; format: ADME, organism-based, Canis lupus familiaris; settings: in vivo; how it was run: as §2
# [10] = Tmax in guinea pig at 10.9 mg/kg, po; format: ADME, organism-based, Cavia porcellus; parameters: dose 10.9 mg/kg, route oral; settings: in vivo; how it was run: as §1
# [11] = Volume of distribution at steady state in dog at 1.09 mg/kg, iv and 10.9 mg/kg, po; format: ADME, organism-based, Canis lupus familiaris; settings: in vivo, read-out: Vdss; how it was run: as §2
# [12] = Oral bioavailability in dog at 10.9 mg/kg; format: ADME, organism-based, Canis lupus familiaris; settings: in vivo; how it was run: as §2
compound,measurement,setting,value
COc1cccc(CNC(=O)c2nc3scc(COCc4ccc(C(=O)[O-])cc4)c3c(=O)[n-]2)c1.[Na+].[Na+],AUC,[1],8360 ng·h/mL
same,Cmax,[2],1440 ng/mL
same,AUC,[3],27100 ng·h/mL
same,AUC,[4],82400 ng·h/mL
same,Tmax,[5],3 h
same,clearance,[6],1.85 mL/min/kg
same,Tmax,[7],2 h
same,Cmax,[8],6610 ng/mL
same,Cmax,[9],2440 ng/mL
same,Tmax,[10],0.67 h
same,Vd,[11],0.395 L/kg
same,bioavailability,[12],29%
